What was measured:
YWHAE = biological target: T1, YWHAE (Homo sapiens, UniProt P62258); assay: competitive SILAC chemical proteomics in DM93 soluble proteome; assay type: cell-based
T1 sequence (P62258 1-255): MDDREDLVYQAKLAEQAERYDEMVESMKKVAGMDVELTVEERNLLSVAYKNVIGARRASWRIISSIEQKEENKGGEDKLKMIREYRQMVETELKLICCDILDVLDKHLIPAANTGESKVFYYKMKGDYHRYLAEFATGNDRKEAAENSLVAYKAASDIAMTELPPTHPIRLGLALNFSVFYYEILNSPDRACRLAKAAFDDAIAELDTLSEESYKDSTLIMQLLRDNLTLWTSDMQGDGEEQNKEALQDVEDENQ

DPP3 = biological target: T2, DPP3 (Homo sapiens, UniProt Q9NY33); assay: peptidase substrate assay; assay type: biochemical
T2 sequence (Q9NY33 2-737): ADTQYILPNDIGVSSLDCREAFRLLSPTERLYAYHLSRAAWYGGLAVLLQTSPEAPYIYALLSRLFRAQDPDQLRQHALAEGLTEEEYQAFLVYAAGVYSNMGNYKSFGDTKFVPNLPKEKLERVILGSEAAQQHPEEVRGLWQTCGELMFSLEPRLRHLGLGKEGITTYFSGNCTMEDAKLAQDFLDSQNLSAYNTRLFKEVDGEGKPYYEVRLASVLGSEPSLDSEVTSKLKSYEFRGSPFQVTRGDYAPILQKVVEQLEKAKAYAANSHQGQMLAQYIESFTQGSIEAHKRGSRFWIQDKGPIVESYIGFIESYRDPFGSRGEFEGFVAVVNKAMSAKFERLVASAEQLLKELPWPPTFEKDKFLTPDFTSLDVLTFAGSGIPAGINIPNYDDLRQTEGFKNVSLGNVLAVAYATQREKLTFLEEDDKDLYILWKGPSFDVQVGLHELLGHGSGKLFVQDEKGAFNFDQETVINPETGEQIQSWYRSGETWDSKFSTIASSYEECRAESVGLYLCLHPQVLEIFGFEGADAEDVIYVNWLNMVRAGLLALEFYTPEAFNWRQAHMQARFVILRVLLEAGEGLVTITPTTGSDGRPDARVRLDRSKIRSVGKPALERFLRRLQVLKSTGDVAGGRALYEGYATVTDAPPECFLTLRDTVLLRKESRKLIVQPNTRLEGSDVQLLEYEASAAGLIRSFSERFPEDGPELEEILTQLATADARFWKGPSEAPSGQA
Outline: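 Purified DPP3 was exposed to test compound over a concentration series, and its catalytic activity was read by a peptidase substrate assay. IC50 was reported with 95% confidence intervals; data are mean ± s.e.m. from n = 3 biologically independent experiments. Y417 engagement was measured by quantitative chemical proteomics with the HHS-482 probe on soluble proteome from HEK293T cells expressing recombinant human DPP3 (n = 2).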

[1] = biological target: glutathione S-transferase Pi (GSTP1) (Homo sapiens, UniProt P09211); assay: GSH substrate assay in recombinant GSTP1 lysates; assay type: biochemical
Sequence of glutathione S-transferase Pi (GSTP1) (P09211 2-210): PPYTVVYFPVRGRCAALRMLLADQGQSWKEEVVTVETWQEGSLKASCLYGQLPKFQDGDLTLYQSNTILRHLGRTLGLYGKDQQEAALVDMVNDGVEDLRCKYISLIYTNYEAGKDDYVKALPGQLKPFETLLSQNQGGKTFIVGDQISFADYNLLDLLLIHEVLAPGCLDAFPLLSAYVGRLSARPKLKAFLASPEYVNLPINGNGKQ

| Compound | competitive SILAC chemical proteomics in DM93 soluble proteome (50 μM) (YWHAE) | IC50 (DPP3) [µM] | IC50 [1] [µM] |
| --- | --- | --- | --- |
| COc1ccc(-c2ncn(S(=O)(=O)c3ccc(-c4ccccc4)cc3)n2)cc1 [JWB142] | > 6 SILAC ratio (SR) | 17 |  |
| O=S(=O)(c1ccc2ccccc2c1)n1cnc(-c2ccncc2)n1 [JWB198] |  |  | 16 |

Reference: publication PMC7332231 (Journal of the American Chemical Society, 2020)
